Reference: PMC10842363 (Clinical cancer research : an official journal of the …, 2023)
Like-named read-outs stand apart in the source and are kept apart here.

What was measured:
[1] = test system: HER2+ tumors, DCCs and metastases; test: Sequential Abemaciclib then HC4 treatment in MMTV-HER2 mice; type: in vivo, mouse; conditions: for GADD34 expression in primary tumors / Ki67 staining in primary tumors: 50 mpk daily, 4 weeks
[2] = test system: HER2+ DCCs and metastases
PERK [3] = biological target: T1, PERK (Homo sapiens, UniProt Q9NZJ5); conditions: HEK293 cells stimulated with Tunicamycin
T1 sequence (Q9NZJ5 30-1116): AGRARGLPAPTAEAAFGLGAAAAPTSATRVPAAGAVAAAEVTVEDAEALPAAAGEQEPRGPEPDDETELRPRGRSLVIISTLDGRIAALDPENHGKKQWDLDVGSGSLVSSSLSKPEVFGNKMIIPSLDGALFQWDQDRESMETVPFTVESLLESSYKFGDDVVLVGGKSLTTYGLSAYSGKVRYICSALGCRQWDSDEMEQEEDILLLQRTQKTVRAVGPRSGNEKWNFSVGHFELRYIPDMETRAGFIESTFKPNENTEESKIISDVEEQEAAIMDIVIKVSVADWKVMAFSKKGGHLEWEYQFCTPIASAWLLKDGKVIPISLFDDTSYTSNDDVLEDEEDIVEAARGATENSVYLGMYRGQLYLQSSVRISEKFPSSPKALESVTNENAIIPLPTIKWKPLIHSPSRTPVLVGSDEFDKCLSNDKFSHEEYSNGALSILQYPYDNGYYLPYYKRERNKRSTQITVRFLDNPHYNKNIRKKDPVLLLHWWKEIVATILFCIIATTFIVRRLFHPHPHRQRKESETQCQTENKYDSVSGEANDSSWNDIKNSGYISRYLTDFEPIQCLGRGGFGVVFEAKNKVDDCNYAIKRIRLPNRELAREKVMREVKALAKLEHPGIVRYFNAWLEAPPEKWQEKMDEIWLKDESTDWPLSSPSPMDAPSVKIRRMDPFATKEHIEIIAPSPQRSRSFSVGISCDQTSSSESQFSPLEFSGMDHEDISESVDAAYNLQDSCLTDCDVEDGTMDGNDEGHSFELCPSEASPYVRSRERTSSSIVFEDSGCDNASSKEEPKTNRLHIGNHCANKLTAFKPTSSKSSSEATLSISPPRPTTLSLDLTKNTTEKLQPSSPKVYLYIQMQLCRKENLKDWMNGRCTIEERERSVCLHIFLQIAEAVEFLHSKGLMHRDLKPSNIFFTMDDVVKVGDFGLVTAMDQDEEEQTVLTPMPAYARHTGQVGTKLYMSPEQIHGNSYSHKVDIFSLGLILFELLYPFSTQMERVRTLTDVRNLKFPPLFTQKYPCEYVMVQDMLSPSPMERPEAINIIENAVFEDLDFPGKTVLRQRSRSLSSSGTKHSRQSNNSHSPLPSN

PERK [4] = biological target: PERK (Mus musculus, UniProt Q9Z2B5); conditions: 50 mpk IP daily, 2 weeks
PERK (Mus musculus, UniProt Q9Z2B5), sequence (Q9Z2B5 29-1114): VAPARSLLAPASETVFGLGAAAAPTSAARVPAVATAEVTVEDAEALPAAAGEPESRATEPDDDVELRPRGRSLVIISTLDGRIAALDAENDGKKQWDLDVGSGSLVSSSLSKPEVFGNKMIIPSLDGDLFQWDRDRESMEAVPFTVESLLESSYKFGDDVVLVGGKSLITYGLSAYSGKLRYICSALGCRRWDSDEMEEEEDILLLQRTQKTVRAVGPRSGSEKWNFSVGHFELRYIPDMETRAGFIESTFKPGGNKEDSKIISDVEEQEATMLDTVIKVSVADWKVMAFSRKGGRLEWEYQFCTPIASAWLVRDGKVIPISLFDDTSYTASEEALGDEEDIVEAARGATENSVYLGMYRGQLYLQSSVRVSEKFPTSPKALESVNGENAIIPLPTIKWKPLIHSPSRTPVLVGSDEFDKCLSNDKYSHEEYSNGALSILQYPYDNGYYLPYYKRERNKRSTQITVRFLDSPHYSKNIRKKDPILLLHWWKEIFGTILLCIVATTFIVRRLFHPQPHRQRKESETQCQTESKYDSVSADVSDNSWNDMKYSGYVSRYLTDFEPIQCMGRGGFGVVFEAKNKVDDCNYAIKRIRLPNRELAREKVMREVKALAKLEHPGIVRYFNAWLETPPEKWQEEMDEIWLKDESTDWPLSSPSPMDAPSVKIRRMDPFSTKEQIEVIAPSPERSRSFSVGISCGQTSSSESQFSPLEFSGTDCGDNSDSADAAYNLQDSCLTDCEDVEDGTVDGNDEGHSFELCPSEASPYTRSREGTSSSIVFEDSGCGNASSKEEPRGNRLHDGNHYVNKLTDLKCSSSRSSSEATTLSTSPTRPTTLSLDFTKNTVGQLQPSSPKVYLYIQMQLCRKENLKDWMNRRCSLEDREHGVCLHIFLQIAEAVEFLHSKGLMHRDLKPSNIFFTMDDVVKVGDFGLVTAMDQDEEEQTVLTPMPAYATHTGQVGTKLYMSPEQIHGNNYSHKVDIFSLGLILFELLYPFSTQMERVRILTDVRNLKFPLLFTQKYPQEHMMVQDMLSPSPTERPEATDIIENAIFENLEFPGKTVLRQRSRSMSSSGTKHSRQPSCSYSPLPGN

HER2 [5] = test system: HER2
[6] = 28-day oral dosing study in mice; type: in vivo; conditions: oral dosing for 28 days, exposures similar to 50 mpk IP; data not shown
GADD34 [7] = conditions: MCF10A breast pre-malignant cells
ZR-75-1 cells = test: 3D acini culture in Matrigel, ZR-75-1; type: cell-based; conditions: ZR-75-1, 2 μM, 10-day treatment
PERK [8] = biological target: T1, PERK; conditions: MCF10A cells overexpressing HER2
SKBR3 cells = test: 3D acini culture in Matrigel, SKBR3; type: cell-based; conditions: SKBR3, 2 μM, 10-day treatment
HER2 [9] = conditions: HC4-treated vs control animals
T-HEp3 cells = test: T-HEp3 HNSCC PDX i.v. injection, solitary lung DCCs in Balb/c nu/nu mice; type: in vivo, human; conditions: 50 mg/kg for 10 days, started 24 h after i.v. injection
[10] = test system: HER2-driven early lesions in the mammary gland
EMT6 cells = test: EMT6 syngeneic spontaneous lung metastasis model; type: in vivo, Balb/c mice; conditions: 10 mg/kg
HER2 [11] = test system: HER2; remark: listed apart in the source
[12] = Mammary gland morphology in non-tumor bearing healthy mice; type: in vivo; conditions: 2 weeks
MCF10A-HER2 cells [13] = test system: MCF10A-HER2 cells
D-HEp3 cells = test: Chick chorioallantoic membrane; type: in vivo, human; conditions: 20 μM, 6-day treatment, CAM
MMTV-HER2 tumors = test: Primary tumor growth in MMTV-HER2 females; type: in vivo, mouse
kinases = test: KINOMEscan kinase selectivity assay; type: binding
In short: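 Competition binding: kinases were T7 phage-tagged (grown in BL21-derived E. coli) or HEK-293-expressed with DNA tags. Incubated with biotinylated-ligand streptavidin beads and test compound (40x DMSO stocks) in SeaBlock/PBS/Tween/DTT buffer, 1 h RT. Eluted with 0.5 μM non-biotinylated ligand (30 min); kinase quantified by qPCR. Selectivity score S = hits/assays at a %Ctrl threshold, mutants excluded.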

[14] = Repeated dosing tolerability; type: in vivo; conditions: repeated dosing from 30 to 100 mg/kg
GADD34 [15] = conditions: E0771 luminal B breast cancer cells
[16] = test system: Fv2E-ΔNPERK fusion construct-expressing cell line; conditions: PERK dimerization induced with AP20187
[17] = In vivo pharmacokinetic study, single dose; conditions: IP administration, CD1 female mice
[18] = Safety readouts in treated mice; type: in vivo
MMTV-HER2 cells = test: Established metastases after tail vein injection of MMTV-HER2 cells; type: in vivo, mouse; conditions: 50 mg/kg for 2 weeks, started 3 weeks after tail vein injection
MCF10A-HER2 cells [19] = conditions: MCF10A-HER2 cells treated with HC4
[20] = MCF10A-HER2, 2 μM, +/- EGF 100 ng/ml
[21] = MCF10A-HER2, in presence of Thapsigargin 4 nM

Compound: CCN1CCN(Cc2ccc(Nc3ncc(F)c(-c4cc(F)c5nc(C)n(C(C)C)c5c4)n3)nc2)CC1 [Abema, Abemaciclib]
- GADD34 expression in primary tumors [1]: increases
- Ki67 staining in primary tumors [1]: reduces
- Ki67+ solitary DCCs ([1]; lung sections): almost absent

Compound: Cc1cc(NC(=O)[C@H](O)c2cc(F)cc(F)c2)ccc1-c1cnc(N)c(C(=O)NC(C)C)c1 [HC4]
- area of macro-metastases ([2]; 50 mpk IP daily, two weeks): not accompanied by a significant effect
- number and incidence of lung macro-metastases (>100 cells) ([2]; 50 mpk IP daily, two weeks): reduced
- number of DCCs in bone marrow ([2]; 50 mpk IP daily, two weeks): significantly decreased
- number of P-Rb positive solitary DCCs in lung ([2]; 50 mpk IP daily, two weeks): not affecting
- number of lung micro-metastases (2-100 cells) ([2]; 50 mpk IP daily, two weeks): significant decrease
- number of non-proliferating (P-Rb negative) single DCCs in lung ([2]; 50 mpk IP daily, two weeks): significantly reduced
- HER2+ circulating tumor cells in blood ([2]; vehicle vs HC4-treated animals): no significant differences
- P-PERK (P-T980) levels (PERK [3]): effectively decreased
- P-PERK inhibition in pancreatic tissue, especially pancreatic islets (PERK [4]; IHC): only partial inhibition
- P-PERK and P-eIF2α levels by IHC (PERK [4]; mammary gland ducts and pancreatic tissue): significant decrease
- decrease in P-PERK levels by western blot (PERK [4]; tumor lysates): around 50%
- P-AKT, P-S6 and P-ERK1/2 levels (HER2 [5]; [20]): downregulation
- basal and EGF-induced levels of P-EGFR and P-HER2 (HER2 [5]; [20]): decreased
- levels of P-HER2 and P-AKT (HER2 [5]; [21]): decrease
- molecular weight of phosphorylated HER2 protein (HER2 [5]; [21]): lower molecular weight
- total HER2 levels or heterodimerization with EGFR (HER2 [5]; surface biotinylation and co-immunoprecipitation, data not shown): No obvious effect
- effects on the pancreas or clinical chemistry (insulin and glucose levels) [6]: no deleterious effects
- thapsigargin induced GADD34 expression (GADD34 [7]): completely eliminated
- levels of apoptosis (cleaved caspase-3) (ZR-75-1 cells): significantly increased
- P-PERK (P-T980) levels (PERK [8]): effectively decreased
- levels of apoptosis (cleaved caspase-3) (SKBR3 cells): significantly increased
- P-HER2 levels in tumors (area and intensity score) (HER2 [9]): significantly lower
- reduction in the number of solitary HEp3 DCCs in the lung (T-HEp3 cells): ~ 3 fold
- mammary glandular architecture (ductal branching) ([10]; 24-week-old MMTV-HER2 females, 50 mpk, 2 weeks): less dense branching
- cytokeratin 8/18 expression in the luminal layer ([10]; 50 mpk, 2 weeks): increased expression
- number of occluded hyperplasias and DCIS-like lesions relative to vehicle ([10]; 50 mpk, 2 weeks): less than half
- hollow lumen mammary gland ducts, share of structures ([10]; around 20 % in control females): more than 60%
- primary tumor growth (EMT6 cells; 17 days, not shown): without affecting
- metastatic incidence and multiplicity of lesions per lung/animal (EMT6 cells; started 9 days after implanting, 17 days of treatment): strongly inhibited
- endocytosed phospho- and total HER2 (HER2 [11]; MCF10A-HER2, reversible surface biotinylation): clearly increased
- abundance of P-HER2 and total HER2 in the cell surface (HER2 [11]; MCF10A-HER2, not shown): did not significantly alter
- normal branching and morphology of the mammary gland ductal tree [12]: did not affect
- levels of proliferation (phospho-histone H3) (MCF10A-HER2 cells [13]; 3D acini cultures, 2 μM, cell line not given): did not detect a significant change
- levels of apoptosis (cleaved caspase-3) (MCF10A-HER2 cells [13]; MCF10A-HER2, 2 μM, 10-day treatment): significantly increased
- dormant D-HEp3 cells in vivo (D-HEp3 cells): eradication
- increase in cleaved caspase-3 positive D-HEp3 cells in the nodules (D-HEp3 cells): 5 fold
- tumors showing regression (MMTV-HER2 tumors; 2-week window treatment): Four
- DNA fragmentation (TUNEL staining) in tumor sections (MMTV-HER2 tumors; 50 mpk daily, two weeks): significant increase
- median final tumor volume (MMTV-HER2 tumors; 50 mpk daily, two weeks): significant decrease
- tumor growth (MMTV-HER2 tumors; overt tumors, 50 mpk daily, two weeks): reduced growth rate
- levels of proliferation (phospho-histone H3 IHC) in tumors (MMTV-HER2 tumors; vehicle- vs HC4-treated tumors): not different
- specificity for EIF2AK3 (PERK) over EIF2AK1 (HRI), EIF2AK2 (PKR), EIF2AK4 (GCN2) or HER2 (kinases; Supplementary Table S3): high specificity
- KINOMEscan kinase profiling selectivity (kinases; compared to other PERK inhibitors, specifically GSK2656157, even at 10 μM): exceedingly high selectivity
- GADD34 expression in primary tumors [1]: completely erased
- Ki67 staining in primary tumors [1]: does not dramatically affect
- body weight [14]: no significant changes
- tolerability [14]: well tolerated
- thapsigargin induced GADD34 expression (GADD34 [15]): completely eliminated
- rescue of pro-apoptotic function of strong PERK activation [16]: fully rescued
- bioavailability [17]: demonstrated bioavailability
- bone marrow cell homeostasis and peripheral blood white cells (total cell counts) ([18]; MMTV-HER2 females, 50 mpk IP daily, two weeks): did not have a significant effect
- glucose levels, bone marrow or peripheral blood cell counts, drinking and feeding behavior ([18]; non-tumor or cancer bearing mice, doses used): did not significantly affect
- frequency of already established micro-metastases (MMTV-HER2 cells): not affecting
- macro-metastatic lesion incidence and total metastatic burden (MMTV-HER2 cells): strongly reduce
- sensitivity to low dose thapsigargin treatment (MCF10A-HER2 cells [19]): sensitive
